In ChEMBL document CHEMBL3085690, “Naturally occurring antimicrobial peptide OH-CATH30 selectively regulates the innate immune response to protect against sepsis” (J Med Chem, 2013) one finds Activity data, which are given here for 1 compound.

The assay concerns the target Transcription factor p65 (Mus musculus) (UniProt Q04207). Put plainly: Activation of NFkappaB p65 in mouse BMDM assessed as phosphorylation at 10 ug/ml after 15 to 30 mins by Western blotting. Put shortly:
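BMDMs came from mouse bone marrow cultured in RPMI 1640 with 10% FCS and 20% L929-conditioned medium. After treatment, lysates were run on 10% SDS−PAGE, transferred to PVDF, blocked with 5% BSA, and probed for phospho-p65. Detection used an HRP anti-rabbit IgG secondary and chemiluminescence.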
Background: Immunoblotting shows a protein as a band on a membrane.

Calls of active or inactive are those of the source. The rule behind the calls is not given here.

Transcription factor p65 (Mus musculus), sequence (Q04207 whole entry): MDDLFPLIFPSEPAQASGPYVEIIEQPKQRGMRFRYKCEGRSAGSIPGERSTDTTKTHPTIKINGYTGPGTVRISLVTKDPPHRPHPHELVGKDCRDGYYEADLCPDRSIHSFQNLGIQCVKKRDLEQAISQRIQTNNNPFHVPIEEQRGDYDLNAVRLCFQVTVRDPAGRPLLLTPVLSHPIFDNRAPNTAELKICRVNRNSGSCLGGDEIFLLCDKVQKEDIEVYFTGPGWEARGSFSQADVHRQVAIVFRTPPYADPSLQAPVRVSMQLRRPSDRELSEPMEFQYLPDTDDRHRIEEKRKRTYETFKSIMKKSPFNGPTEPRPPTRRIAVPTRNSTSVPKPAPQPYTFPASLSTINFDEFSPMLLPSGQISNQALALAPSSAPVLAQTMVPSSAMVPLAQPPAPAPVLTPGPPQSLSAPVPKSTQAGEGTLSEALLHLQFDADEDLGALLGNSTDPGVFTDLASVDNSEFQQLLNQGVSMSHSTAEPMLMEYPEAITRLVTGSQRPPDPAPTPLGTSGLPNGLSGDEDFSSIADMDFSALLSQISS

For the compound `CC[C@H](C)[C@H](NC(=O)[C@H](CCCCN)NC(=O)[C@H](CCC(=O)O)NC(=O)[C@H](CCCCN)NC(=O)[C@H](CO)NC(=O)[C@H](CCCCN)NC(=O)[C@H](CCCNC(=N)N)NC(=O)[C@H](Cc1ccccc1)NC(=O)[C@H](Cc1ccccc1)NC(=O)[C@H](CC(=O)O)NC(=O)CNC(=O)[C@H](CC(C)C)NC(=O)[C@@H](N)CC(C)C)C(=O)NCC(=O)N[C@@H](CCCCN)C(=O)N[C@@H](CCC(=O)O)C(=O)N[C@@H](Cc1ccccc1)C(=O)N[C@@H](CCCCN)C(=O)N[C@@H](CCCNC(=N)N)C(=O)N[C@H](C(=O)N[C@H](C(=O)N[C@@H](CCC(N)=O)C(=O)N[C@@H](CCCNC(=N)N)C(=O)N[C@H](C(=O)N[C@@H](CCCCN)C(=O)N[C@@H](CC(=O)O)C(=O)N[C@@H](Cc1ccccc1)C(=O)N[C@@H](CC(C)C)C(=O)N[C@@H](CCCNC(=N)N)C(=O)N[C@@H](CC(N)=O)C(=O)N[C@@H](CC(C)C)C(=O)N[C@H](C(=O)N1CCC[C@H]1C(=O)N[C@@H](CCCNC(=N)N)C(=O)N[C@H](C(=O)N[C@@H](CCC(=O)O)C(=O)N[C@@H](CO)C(=O)O)[C@@H](C)O)C(C)C)[C@@H](C)CC)C(C)C)[C@@H](C)CC`, the result was Active.
